Calls of active or inactive are those of the source. No cut-off for these calls is given here.
Legend:
[1] = biological target: Toll-like receptor 2 (Homo sapiens) (UniProt O60603); assay: Antagonist activity at human TLR2 expressed in HEK-blue cells assessed as inhibition of Pam3CSK4-induced NF-kappaB activation-mediated SEAP production at 25 uM after 24 hrs by Quanti-blue-based assay; type: cell-based
Method in brief: (§1)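 HEK-Blue hTLR2 cells in DMEM with 10% serum and antibiotics, plated at 4 × 10⁴ cells per well for 24 h. Medium then replaced with compound plus agonist for 24 h at 37 °C. Agonists (final): Pam₃CSK₄ 10 ng/ml (TLR1/2), Pam₂CSK₄ 10 ng/ml (TLR2/6), Poly I:C 10 µg/ml (TLR3). Supernatant mixed 1:1 with Quanti-Blue; SEAP read at OD 620 nm after 15–30 min.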

[2] = biological target: Toll-like receptor 2 (Homo sapiens) (UniProt O60603); assay: Antagonist activity at human TLR2 expressed in HEK-blue cells assessed as inhibition of Pam3CSK4-induced NF-kappaB activation-mediated SEAP production at 50 uM after 24 hrs by Quanti-blue-based assay; type: cell-based; method in brief: as §1
[3] = Cytotoxicity against HEK-Blue cells up to 100 uM after 24 hrs by MTT assay; type: cell-based; conditions: human
Method in brief: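 HEK-TLR2 cells in DMEM with 10% FBS, plated at 4 × 10⁴ cells per well for 24 h. Compound plus Pam₃CSK₄ (final 10 ng/ml) added, then incubated 24 h. MTT (5 mg/ml in PBS) added for 3 h at 37 °C. Formazan dissolved in DMSO; absorbance read at 490 nm.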

[4] = biological target: T1, Toll-like receptor 1/2 (Homo sapiens) (UniProt O60603+Q15399); assay: Antagonist activity at human TLR1/2 expressed in HEK-blue cells assessed as inhibition of Pam3CSK4-induced NF-kappaB activation-mediated SEAP production at 25 uM after 24 hrs by Quanti-blue-based assay; type: cell-based; method in brief: as §1
TLR2/TLR6 (Homo sapiens) [5] = biological target: T2, TLR2/TLR6 (Homo sapiens) (UniProt O60603+Q9Y2C9); assay: Antagonist activity at human TLR2/6 expressed in HEK-blue cells assessed as inhibition of Pam2CSK4-induced NF-kappaB activation-mediated SEAP production at 25 uM after 24 hrs by Quanti-blue-based assay; type: cell-based; method in brief: as §1
[6] = biological target: Toll-like receptor 3 (Homo sapiens) (UniProt O15455); assay: Antagonist activity at human TLR3 expressed in HEK-Blue assessed as inhibition of poly 1:C-induced NF-kappaB activation-mediated SEAP production at 25 uM after 24 hrs by Quanti-blue-based assay; method in brief: as §1
[7] = biological target: Toll-like receptor 2 (Mus musculus) (UniProt Q9QUN7); assay: Antagonist activity at TLR2 in mouse Raw 264.7 cells assessed as decrease in Pam3CSK4-induced iNOS levels at 40 uM after 24 hrs relative to positive control; type: cell-based
Method in brief: (§2)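 Raw 264.7 cells in RPMI 1640 with 10% serum and antibiotics, plated at 8 × 10⁴ cells per well for 24 h. Compound and TLR agonist (Pam₃CSK₄ for TLR1/2, Pam₂CSK₄ for TLR2/6) added, then incubated 24 h. Nitric oxide in supernatant detected with DAN (0.05 mg/ml in 0.62 M HCl), 15 min in the dark.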

[8] = biological target: Toll-like receptor 2 (Homo sapiens) (UniProt O60603); assay: Antagonist activity at human TLR2 expressed in HEK-Blue cells assessed as inhibition of Pam3CSK4-induced TLR2 upregulation at 10 uM by Western blot analysis; type: cell-based
Method in brief: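 HEK-Blue hTLR2 cells treated with compound and Pam₃CSK₄ at 400 ng/ml. Lysed in RIPA buffer with 1% PMSF; proteins run on SDS-PAGE and transferred to PVDF. Membranes blocked with 5% milk in TBST. Probed overnight at 4 °C with anti-TLR2 (1:250) and anti-GAPDH (1:2000), then HRP secondary (1:2500) 1 h at RT. Detected by ECL.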

TLR2/TLR6 (Mus musculus) = TLR2/TLR6 (Mus musculus) (UniProt Q9QUN7+Q9EPW9); assay: Antagonist activity at TLR2/TLR6 in mouse Raw 264.7 cells assessed as decrease in Pam2CSK4-induced iNOS levels at 40 uM after 24 hrs relative to positive control; type: cell-based; method in brief: as §2
[9] = biological target: Toll-like receptor 2 (Homo sapiens) (UniProt O60603); assay: Antagonist activity at TLR2 in human PBMC assessed as inhibition of Pam3CSK4-induced TNFalpha signalling after 24 hrs by ELISA; type: cell-based
Method in brief: (§3)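 Human PBMC seeded at 2.5 × 10⁵ cells per well in RPMI 1640 with 10% FBS and 1% penicillin/streptomycin. Cells treated with compound plus Pam₃CSK₄ 10 ng/ml for 24 h at 37 °C, 5% CO₂. Supernatants stored frozen at −80 °C. TNF-α measured by sandwich ELISA against recombinant human standards, each sample in triplicate.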

[10] = biological target: Toll-like receptor 2 (Homo sapiens) (UniProt O60603); assay: Antagonist activity at TLR2 in human PBMC assessed as inhibition of Pam3CSK4-induced TNFalpha signalling at 10 uM after 24 hrs by ELISA relative to control; type: cell-based; method in brief: as §3
[11] = biological target: T1, Toll-like receptor 1/2 (Homo sapiens); assay: Antagonist activity at human TLR1/2 expressed in HEK-blue cells assessed as inhibition of Pam3CSK4-induced IL-8 mRNA expression at 100 uM preincubated for 1 hr followed by Pam3CSK4 induction measured after 1 hr by qRT-PCR method relative to control; type: cell-based
TLR2/TLR6 (Homo sapiens) [12] = biological target: T2, TLR2/TLR6 (Homo sapiens); assay: Antagonist activity at human TLR2/6 expressed in HEK-blue cells assessed as inhibition of Pam2CSK4-induced IL-8 mRNA expression at 100 uM preincubated for 1 hr followed by Pam2CSK4 induction measured after 1 hr by qRT-PCR method relative to control; type: cell-based

Chain of Toll-like receptor 2 (Homo sapiens) (O60603 whole entry): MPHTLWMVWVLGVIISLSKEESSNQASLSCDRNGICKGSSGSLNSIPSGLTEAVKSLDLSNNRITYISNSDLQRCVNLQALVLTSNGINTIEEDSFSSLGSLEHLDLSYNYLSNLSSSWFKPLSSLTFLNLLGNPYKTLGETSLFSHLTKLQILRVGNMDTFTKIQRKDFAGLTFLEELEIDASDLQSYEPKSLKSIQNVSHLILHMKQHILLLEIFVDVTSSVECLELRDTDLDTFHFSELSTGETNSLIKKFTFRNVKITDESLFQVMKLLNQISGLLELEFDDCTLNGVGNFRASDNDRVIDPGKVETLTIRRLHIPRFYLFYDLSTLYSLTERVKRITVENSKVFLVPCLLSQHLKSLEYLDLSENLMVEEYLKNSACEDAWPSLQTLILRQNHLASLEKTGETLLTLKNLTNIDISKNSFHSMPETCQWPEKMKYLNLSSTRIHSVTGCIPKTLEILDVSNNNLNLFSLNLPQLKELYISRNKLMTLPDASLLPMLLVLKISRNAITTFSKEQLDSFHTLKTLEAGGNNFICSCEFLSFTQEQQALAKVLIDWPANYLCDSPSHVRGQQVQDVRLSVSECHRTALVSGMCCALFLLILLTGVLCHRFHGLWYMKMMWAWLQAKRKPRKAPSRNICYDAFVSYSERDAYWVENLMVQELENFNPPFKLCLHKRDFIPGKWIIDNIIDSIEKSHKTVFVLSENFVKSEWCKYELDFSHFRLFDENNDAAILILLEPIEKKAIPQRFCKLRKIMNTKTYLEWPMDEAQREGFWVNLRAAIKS
Chain of Toll-like receptor 2 (Mus musculus) (Q9QUN7 whole entry): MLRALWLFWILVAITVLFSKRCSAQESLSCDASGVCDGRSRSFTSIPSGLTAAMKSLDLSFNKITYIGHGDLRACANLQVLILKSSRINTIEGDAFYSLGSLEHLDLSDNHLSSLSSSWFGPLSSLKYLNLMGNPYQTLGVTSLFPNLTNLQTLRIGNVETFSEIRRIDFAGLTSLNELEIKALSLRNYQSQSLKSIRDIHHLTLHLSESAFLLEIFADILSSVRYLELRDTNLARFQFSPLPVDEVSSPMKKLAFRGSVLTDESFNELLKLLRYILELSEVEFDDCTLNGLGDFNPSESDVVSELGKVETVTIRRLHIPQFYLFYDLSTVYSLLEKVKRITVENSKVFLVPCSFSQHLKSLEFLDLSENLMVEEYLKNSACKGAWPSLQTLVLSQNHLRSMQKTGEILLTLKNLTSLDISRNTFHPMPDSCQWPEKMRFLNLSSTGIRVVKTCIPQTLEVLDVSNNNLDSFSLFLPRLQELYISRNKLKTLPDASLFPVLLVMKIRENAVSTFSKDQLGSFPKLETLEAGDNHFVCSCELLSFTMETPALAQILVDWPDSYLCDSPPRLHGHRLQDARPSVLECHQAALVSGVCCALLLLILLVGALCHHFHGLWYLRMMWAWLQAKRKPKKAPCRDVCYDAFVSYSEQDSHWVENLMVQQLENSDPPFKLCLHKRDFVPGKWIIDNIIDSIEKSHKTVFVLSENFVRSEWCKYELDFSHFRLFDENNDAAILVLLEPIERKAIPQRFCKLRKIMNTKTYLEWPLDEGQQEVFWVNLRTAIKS
Chain of Toll-like receptor 3 (Homo sapiens) (O15455 whole entry): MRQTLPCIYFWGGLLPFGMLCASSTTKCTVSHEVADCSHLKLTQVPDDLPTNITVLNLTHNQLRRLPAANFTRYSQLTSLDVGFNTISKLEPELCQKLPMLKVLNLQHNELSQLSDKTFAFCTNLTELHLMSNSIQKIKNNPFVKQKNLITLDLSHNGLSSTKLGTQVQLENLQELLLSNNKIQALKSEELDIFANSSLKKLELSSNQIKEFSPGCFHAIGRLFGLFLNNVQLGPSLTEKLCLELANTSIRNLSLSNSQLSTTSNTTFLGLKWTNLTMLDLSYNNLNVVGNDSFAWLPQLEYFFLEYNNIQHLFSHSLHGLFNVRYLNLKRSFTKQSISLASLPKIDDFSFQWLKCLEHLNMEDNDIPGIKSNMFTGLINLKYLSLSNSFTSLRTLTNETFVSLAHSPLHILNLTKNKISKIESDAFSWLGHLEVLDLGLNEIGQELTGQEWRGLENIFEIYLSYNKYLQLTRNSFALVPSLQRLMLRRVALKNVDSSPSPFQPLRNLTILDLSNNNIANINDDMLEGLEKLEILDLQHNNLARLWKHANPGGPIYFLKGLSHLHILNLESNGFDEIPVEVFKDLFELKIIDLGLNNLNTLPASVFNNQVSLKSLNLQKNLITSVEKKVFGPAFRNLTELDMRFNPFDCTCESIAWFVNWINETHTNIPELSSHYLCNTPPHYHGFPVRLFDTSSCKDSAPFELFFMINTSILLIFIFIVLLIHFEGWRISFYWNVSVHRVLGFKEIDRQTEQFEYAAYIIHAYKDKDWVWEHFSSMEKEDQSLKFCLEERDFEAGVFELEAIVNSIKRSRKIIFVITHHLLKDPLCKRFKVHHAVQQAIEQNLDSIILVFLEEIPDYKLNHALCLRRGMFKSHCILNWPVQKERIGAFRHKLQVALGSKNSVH

Structure (SMILES)	inhibition [1] [%]	inhibition [2] [%]	further results
COc1cccc(/C=N/c2cccc(C(=O)O)c2)c1O	0	23.7	
COc1cccc(CNc2ccccc2C(=O)c2ccc(Cl)cc2)c1O	0	19.2	
CCOc1cccc(/C=N/c2ccc(O)cc2)c1O	5.77	75.7	
O=C(O)c1cccc(/N=C/c2cccc(O)c2O)c1	5	9.05	
CCOc1cccc(/C=N/c2cccc(C(=O)O)c2C)c1O	5.43	38	
COc1cccc(/N=C/c2ccc(C(F)(F)F)cc2)c1	7.27	0.28	
COc1cc(/C=N/c2ccc(O)cc2)ccc1O	7.51	62.7	
COc1cccc(/C=N/c2cccc(C(=O)O)c2C)c1	0.99	1.61	
COc1cccc(/C=N/c2ccc(O)cc2)c1	0.74	56.4	
Cc1c(/N=C/C=C/c2ccccc2)cccc1C(=O)O	1.74	14.4	
COc1ccc(/N=C/c2ccc(O)c(OC)c2)cc1	0	0	
COc1ccc(/N=C/c2cccc(OC)c2OC)cc1	0	0	
Cc1cccc(/N=C/c2c(O)ccc3ccccc23)c1C(=O)O	0	0	
COc1cc(/C=N/c2cc(N)cc(C(=O)O)c2)ccc1O	0	0	
CCOc1cccc(/C=N/c2cccc(C)c2C(=O)O)c1O	2.39	27.8	
Cc1c(/N=C/c2c(O)ccc3ccccc23)cccc1C(=O)O	0	0	
COc1ccc(/N=C/c2cccc(OC)c2O)cc1	3.77	45.6	
CCOc1cccc(/C=N/c2ccc(OC)cc2)c1O	8.33	35.2	
CCOc1cccc(/C=N/c2cccc(C(=O)O)c2)c1O	6.93	19.4	
Cc1c(/N=C/c2ccc(C(F)(F)F)cc2)cccc1C(=O)O	0	0	
COc1cccc(/C=N/c2cccc(C(=O)O)c2C)c1O	14.9	51.8	inhibition [11]: > 50%; inhibition (TLR2/TLR6 (Homo sapiens) [12]): > 50%
O=C(O)c1ccc(C(F)(F)F)cc1/N=C/c1c(O)ccc2ccccc12	2.53	0	
Cc1cccc(/N=C/c2cccc(O)c2O)c1C(=O)O	15	21.2	

Now from value to compound, other results behind:

inhibition [1] [%]	inhibition [2] [%]	Structure (SMILES)	further results
0	0	COc1cccc(/C=N/c2ccc(-c3ccccc3)cc2)c1	
2.35	3.8	C(=N/c1ccc(-c2ccccc2)cc1)/c1c[nH]c2ccccc12	
0	0	O=C(O)c1cccc(/N=C/c2c(O)ccc3ccccc23)c1	
5.21	1.97	COc1ccc(/N=C/c2cccc3ccccc23)cc1	
24.2	64.1	CCOc1cccc(/C=N/c2ccc(-c3ccccc3)cc2)c1O	
2.72	0	O=C(c1ccccc1)c1ccccc1/N=C/c1c(O)ccc2ccccc12	
5.63	3.1	C(=C\c1ccccc1)/C=N/c1ccc(-c2ccccc2)cc1	
2.39	0	COc1cc(/C=N/c2ccc(-c3ccccc3)cc2)ccc1O	
27.5	95.8	Oc1ccc(/N=C/C=C/c2ccccc2)cc1	
3.09	22.9	O=C(c1ccc(Cl)cc1)c1ccccc1/N=C/c1c(O)ccc2ccccc12	
17	44.9	COc1ccc(/N=C/c2cccc(O)c2O)cc1	
3.66	0	COc1ccc(/N=C/c2c(O)ccc3ccccc23)cc1	
0	0	C(=N\c1ccc(-c2ccccc2)cc1)/c1cccc2ccccc12	
3.99	15.1	COc1ccc(/N=C/C=C/c2ccccc2)cc1	
66.8	95.1	COc1cccc(/C=N/c2ccccc2C(=O)c2ccc(Cl)cc2)c1O	Activity [3]: Non-Toxic; inhibition [4]: Active; inhibition (TLR2/TLR6 (Homo sapiens) [5]): Active; inhibition [6]: inactive; inhibition [7]: > 70%; inhibition [8]: 50%; inhibition (TLR2/TLR6 (Mus musculus)): > 70%; inhibition [9]: Dose-dependent effect; inhibition [10]: 90%
3.59	49	CCOc1cccc(/C=N/c2ccccc2C(=O)c2ccccc2)c1O	
5.35	1.41	Oc1ccc2ccccc2c1/C=N/c1ccc(-c2ccccc2)cc1	
5.07	0.75	FC(F)(F)c1ccc(/C=N/c2ccc(-c3ccccc3)cc2)cc1	
2.39	2.58	Cc1c(/N=C\c2c[nH]c3ccccc23)cccc1C(=O)O	
14.9	91.1	COc1cccc(/C=N/c2ccc(O)cc2)c1O	
0.33	5.77	O=C(O)c1ccc(C(F)(F)F)cc1/N=C\c1c[nH]c2ccccc12	
1.86	30	COc1cccc(/C=N/c2ccccc2C(=O)c2ccccc2)c1O	
23.3	75.3	COc1cccc(/C=N/c2ccc(-c3ccccc3)cc2)c1O	
0	0	Oc1ccc(/N=C/c2c(O)ccc3ccccc23)cc1	
2.11	0	COc1ccc(/N=C\c2c[nH]c3ccccc23)cc1	
44	98.8	Oc1ccc(/N=C/c2cccc3ccccc23)cc1	
35.5	70.7	CCOc1cccc(/C=N/c2ccccc2C(=O)c2ccc(Cl)cc2)c1O	

— ChEMBL document CHEMBL4219143, “Synthesis, structure-activity relationships and preliminary mechanism study of N-benzylideneaniline derivatives as potential TLR2 inhibitors” (Bioorg Med Chem, 2018)
